Ba/F3 V617F tox = reduced viability of JAK2V617F-dependent Ba/F3 cells, primary screen, JAK2V617F inhibitor project, cell-based, Ba/F3 EpoR-JAK2V617F, luminescence | inhibition, % at 5.6 µM | ATP luminescence | hit rate 1.1% among 220,000;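 active = inhibition above the campaign mean plus 3 SD over all tested compounds, cut at about 24% in these data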;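 note: cytokine-independent growth of Ba/F3 cells driven by EpoR plus mutant JAK2; 0% = DMSO-treated cells and 100% = JAK inhibitor I control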
IEC-6 cytotox = cytotoxicity in IEC-6 intestinal epithelial cells, primary screen, cytotoxicity control for KLF5 inhibitor project, cell-based, luminescence; IEC-6 cytotoxicity, luminescence viability; inhibition, % at 5 µM; hit rate 0.78% among 290,000; AID 1825, 2009; in the data active = inhibition above about 22%;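 note: 0% = plate median of test compound wells and 100% = cytotoxic reference compound wells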
APP transl inh = inhibitors of APP translation via 5'UTR reporter, primary screen, APP 5'UTR luciferase, SH-SY5Y cells | SH-SY5Y APP 5'UTR-luciferase reporter, luminescence | AID 1285, 2008 | hit rate 0.82% among 190,000 | inhibition, % at 2 µM;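 active = inhibition above a set limit, derived from the sample mean plus 3 SD, cut at about 45% in these data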
MT stabilizer = microtubule stabilizers in HeLa cells, primary screen, imaging, high-content imaging; % tubulin-high responders, % at 10 µM; hit rate 0.83% among 200,000; HeLa tubulin immunostaining HCS, 24 h; share of cells brighter than vehicle mean+2SD;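 active = plate Z-score above 3 for both tubulin-high and condensed-nucleus cell shares, with cell loss under 80%, at 10 µM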;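 note: anti alpha tubulin signal scored within the nucleus-defined area of each cell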
BaF3 tox = parental Ba/F3 cell viability inhibition, counter-screen for JAK2V617F inhibitor project, murine pro-B, CellTiter-Glo luminescence | CellTiter-Glo ATP luminescence | inhibition, % at 5.6 µM | hit rate 1.1% among 220,000 | AID 1486, 2009;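 active = inhibition above a per-campaign cutoff, the mean inhibition of all tested compounds plus 3 SD, cut at about 27% in these data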;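 note: 0% = DMSO wells and 100% = JAK Inhibitor I control wells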
b-catenin transl = modulators of beta-catenin nuclear translocation, primary screen, imaging, HeLa cells, immunofluorescence, high-content. nuclear translocation activity, % at 5 µM. AID 1665, 2009. hit rate 0.3% among 190,000;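 active = nuclear translocation activity above 50% at 5 µM, with a well cell count of 50 or more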;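 note: per-cell ratio of nuclear to cytoplasmic median beta-catenin stain intensity; plate controls were DMSO negative control for no effect and GSK-3 inhibitor IX positive control for full effect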
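Test system: human HeLa cells, native beta-catenin. Compound dosing: 5 µM primary single dose, 0.1% DMSO, 0.02–20 µM confirmation series. Incubation: compound exposure 24 h at 37°C. Detection: beta-catenin immunostaining with DAPI counterstain, 20x imaging, 6 fields/well. Read-out basis: Nuclear/cytoplasmic beta-catenin signal ratio, % activation.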
* hit, by the source's call; x = not tested or not shown. Compounds with a hit are over-represented: about 2.2% of the library has one in this group of screens.

SMILES	Ba/F3 V617F tox	IEC-6 cytotox	APP transl inh	MT stabilizer	BaF3 tox	b-catenin transl
COc1ccccc1-c1cc(C(=O)NCCc2ccccc2)no1	-3	8	-51	21*	1	x
OC(COC(c1ccccc1)c1ccccc1)CN1CCOCC1 (centres undefined)	-1	-2	-8	4	81*	2
C=CCn1c(O)c(N=NC(=O)CNC(=O)c2ccco2)c2ccccc21	0	1	-3	12*	7	-1
CCC(=O)N1CCc2cc(S(=O)(=O)CCC(=O)N(C)c3ccc(OC)cc3OC)ccc21	x	-3	x	x	x	x
COCCCN(C(C)=O)c1nc(-c2ccc(OC)cc2)cs1	12	17	-8	23*	27	0
CN1CCN(C(=O)CCN2C(=O)/C(=C/c3ccc(F)cc3)SC2=S)CC1	x	7	x	x	x	x
Cc1ccc(NC(=S)N(CCCN2CCOCC2)Cc2ccco2)cc1	-3	-1	-9	6	2	-2
Cc1ccn(C(C)CC(=O)Nc2ccc(-c3ccno3)cc2)n1 (centres undefined)	x	3	x	x	x	x
CC(=O)NC(CC(=O)N1CCCC1)c1ccccc1 (centres undefined)	x	-2	x	x	x	x
Cc1ccc(C(=O)NNC(=O)C2CCN(c3ncccn3)CC2)cc1	x	2	x	x	x	x
Cc1c(NC(N)=O)c(=O)n(-c2ccccc2)n1C	1	4	6	1	80*	-1
O=C(NNC(=O)c1cccnc1SCc1cccc([N+](=O)[O-])c1)c1ccccn1	-2	5	72*	5	9	1
Cc1ccc(C(=O)O)cc1NC(=S)NC(=O)c1ccc(COc2ccccc2)cc1	x	4	x	x	x	x
CC(NC(=O)C12CC3CC(CC(O)(C3)C1)C2)c1ccccc1 (centres undefined)	x	-2	x	x	x	x
CC(=O)n1cc(C(C[N+](=O)[O-])SCCN)c2ccccc21 (centres undefined)	3	-1	-4	26*	7	16
CCOC(=O)c1ccc2c(c1)n(CC)c(/C=C/Nc1ccccc1)[n+]2CC	36*	0	-1	2	50*	-2
Cc1ccc2c(c1)S/C(=C/c1ccc[n+](CCO)c1)N2C	87*	-11	9	2	68*	2
Cc1ccccc1OCc1n(CC(=O)OC2CC(C)CCC2C(C)C)c2ccccc2[n+]1C (centres undefined)	101*	-4	8	87	80*	13
Cc1ccc(S(=O)(=O)Nc2cc(C)cn(Cc3ccc(F)cc3)c2=O)cc1	x	-4	x	x	x	x
CN(Cc1ccccc1)Cc1nc2c(c(=O)n(C)c(=O)n2C)n1CCc1ccccc1	-4	0	-1	3	1	x
Cc1nc(NC(C)c2ccccc2)c2oc3ccccc3c2n1 (centres undefined)	2	3	-7	2	35*	4
Cc1cccc(N2CCN(c3ccc4cc(S(=O)(=O)N5CCCCC5)ccc4n3)CC2)c1C	x	-5	x	x	x	x
CC1=CC(C)(C)N(S(=O)(=O)c2ccc(F)cc2)c2ccccc21	0	-6	18	25*	2	0
COc1ccc(OC)c(NC(=O)Cc2ccc(NC3=NC4CS(=O)(=O)CC4S3)cc2)c1 (centres undefined)	x	0	x	x	x	x
CSc1nnc2c3ccccc3n(Cc3ccccc3)c2n1	7	-5	11	4	4	x
SMILES	Ba/F3 V617F tox	IEC-6 cytotox	APP transl inh	MT stabilizer	BaF3 tox	b-catenin transl
O=C(Nc1nnc(SCc2ccc(F)cc2)s1)c1ccccn1	3	78*	44	2	14	0
O=C(COc1ccccc1)Nc1ccc2oc(=O)ccc2c1	x	2	x	x	x	x
CC1CCC(C(C)C)C(OC(=O)Cn2c(-c3ccc(Br)cc3)[n+](C)c3ccccc32)C1 (centres undefined)	101*	2	-15	3	87*	-4
COc1ccc(C2NN=C(c3c[nH]c4ccccc34)C2O)cc1 (centres undefined)	x	1	x	x	x	x
O=C(c1ccc2c(c1)N(Cc1ccccc1)C(=O)CS2)N1CCOCC1	-4	-4	-8	7	-1	1
CCN1C(=C(C#N)C#N)C=Cc2cc(C)ccc21	0	12	-11	4	3	0
Cc1cc(C(=O)NN=C2CCCCC2)c2ccccc2n1	0	3	80*	5	0	-1
O=C1C(Cl)=C(NC(=O)c2ccccc2)C(=O)C(Cl)=C1NC(=O)c1ccccc1	x	100*	x	x	x	x
CC(=O)n1cc(-c2ccncc2)c2ccccc21	-1	3	46*	7	8	4
Cc1ccc(Cl)c(NC(=S)N(CCCN2CCOCC2)Cc2ccco2)c1	11	6	-9	4	36*	0
CCN(CC)c1ccc(NC(=O)c2cccc(OC)c2)c(C)c1	1	7	-19	53*	6	x
C=CCOn1c(=O)c(-c2ccc(OCC)cc2)[n+]([O-])c2ccccc21	x	1	x	x	x	x
CCOC(=O)c1c(C)c(C(=O)Nc2ccc3c(c2)OCCO3)c(C)n1CC	-1	-1	-8	31*	6	0
CCOC(=O)c1cnc2nc(C)[nH]n2c1=O	-3	0	-18	3	8	x
CC(=O)Oc1ccc(C(=O)N2c3ccccc3NC(=O)C2C)cc1 (centres undefined)	x	0	x	x	x	x
Fc1ccc(NC(=S)NCCc2ccccc2)c(F)c1F	42*	-2	-2	2	54*	-1
Cc1ccc2oc(-c3cccc(NC(=S)NC(=O)/C=C/c4ccco4)c3)nc2c1	2	0	-16	37*	5	11
Cn1c(CSc2nc3ccccc3n2C)nc2ccccc21	-3	7	-22	2	2	0
COc1ccc(NC(=O)CN(c2ccc([N+](=O)[O-])cc2)S(=O)(=O)c2ccccc2)c(OC)c1	0	-6	3	2	6	4
CN1CCN(c2nc(-c3ccccc3)nc(-c3ccccc3)c2C#N)CC1	1	-4	4	9.8*	9	2
Clc1ccc(-c2cn3nc4c(nc3n2)CCCC4)cc1	-2	3	-191	2	2	1

High-throughput results deposited in PubChem by several laboratories.
